# High-throughput results deposited in PubChem BioAssay by The Scripps Research Institute Molecular Screening Center.
# Only some compounds are listed: those with a hit (about 4.2% of all), similar ones and a draw of the others.
# TAAR1 ag: human TAAR1 agonists, primary screen, Fluo-8 calcium fluorescence, CHO RD-HGA16 cells. 360,000 tested, 0.99% active. activation, % at 3 µM. vehicle wells 0%, saturating PEA agonist 100%. Trace amine-associated receptor 1 (Homo sapiens), Q96RJ0. AID 624467, 2012;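 active means activation above the mean activation of all test compounds in the run plus 3 SD, cut at about 38% in these data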
# Target sequence (Q96RJ0 whole entry, looked up): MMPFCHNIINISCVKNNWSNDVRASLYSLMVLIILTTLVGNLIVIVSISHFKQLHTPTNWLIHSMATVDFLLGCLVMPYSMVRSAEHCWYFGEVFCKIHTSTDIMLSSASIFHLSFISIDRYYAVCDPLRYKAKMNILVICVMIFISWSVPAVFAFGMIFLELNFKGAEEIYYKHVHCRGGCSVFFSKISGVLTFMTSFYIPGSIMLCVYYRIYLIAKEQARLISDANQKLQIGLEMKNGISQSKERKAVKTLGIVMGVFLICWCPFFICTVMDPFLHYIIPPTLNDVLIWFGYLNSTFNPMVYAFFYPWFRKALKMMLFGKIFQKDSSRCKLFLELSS
#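 System: CHO-derived RD-HGA16 cells with stable Gα16 and human TAAR1 / Times: 17-24 h plating, Fluo-8 75 min 37 °C, 30 min RT / Technique: calcium-sensitive Fluo-8 signal, excitation 470-495, emission 515-575 nm / Measure: % activation relative to PEA EC100 response / Benchmarks: DMSO and PEA EC100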
# CHO parental Ca: ATP-evoked calcium signal inhibitors, parental CHO, primary screen, counter-screen for OX1R antagonist project, cell-based, fluorescence, Fluo-8 calcium dye. 330,000 tested, 0.63% active. parental CHO-K1, ATP-induced calcium, Fluo-8 fluorescence. inhibition, % at 5.6 µM;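 active means inhibition above that plate's mean sample inhibition plus 3 SD, cut at about 26% in these data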;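 further: 0% = ATP-challenged DMSO wells and 100% = DMSO wells without ATP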
#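 Measured by: calcium-sensitive Fluo-8 fluorescence / Test system: CHO parental line / Controls: ATP-challenged DMSO wells low, unchallenged DMSO wells high / Measure: % inhibition / Compound: single nominal dose of 5.6 µM per compound / Replicates: single well per compound, no replicates / Reagent: ATP as calcium-mobilizing challenge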
# TAAR1 antag: human TAAR1 antagonists, primary screen, Fluo-8 calcium fluorescence, CHO RD-HGA16 cells. antagonist. Trace amine-associated receptor 1 (Homo sapiens), Q96RJ0. inhibition, % at 3 µM. 360,000 tested, 1.5% active;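 active means inhibition above a per-plate cutoff, the mean inhibition of test compounds on that plate plus 3 SD, cut at about 49% in these data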;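 further: 0% = DMSO plus EC80 beta-PEA response and 100% = DMSO alone without agonist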
#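 Material: RD-HGA16 CHO cells with stable hTAAR1 and Gα16; Dosing: single nominal final test compound concentration of 3 µM; Schedule: seeding 17-24 h prior, 75-min 37 °C, 30-min RT dye loading; Detection: kinetic Fluo-8 calcium fluorescence measurement; Measure: % inhibition from peak post-agonist over basal fluorescence ratio; Benchmarks: vehicle and agonist controls.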
# GalR3 antagonist: GalR3 antagonists in HEK293 cells, primary screen, cell-based, fluorescence readout. HEK293 GalR3-CNG cAMP membrane potential fluorescence; galR3 body fused to GalR1 C-terminus. inhibition, % at 3 µM. 360,000 tested, 0.44% active;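 active means inhibition above the screen-wide average plus 3 SD, cut at about 13% in these data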;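 further: forskolin and galanin both at EC90 stimulate the cells; cAMP rise reported by CNG channel membrane potential dye signal; 0% = forskolin plus galanin with DMSO and 100% = forskolin alone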
# Target sequence (O60755 1-299 limits assumed): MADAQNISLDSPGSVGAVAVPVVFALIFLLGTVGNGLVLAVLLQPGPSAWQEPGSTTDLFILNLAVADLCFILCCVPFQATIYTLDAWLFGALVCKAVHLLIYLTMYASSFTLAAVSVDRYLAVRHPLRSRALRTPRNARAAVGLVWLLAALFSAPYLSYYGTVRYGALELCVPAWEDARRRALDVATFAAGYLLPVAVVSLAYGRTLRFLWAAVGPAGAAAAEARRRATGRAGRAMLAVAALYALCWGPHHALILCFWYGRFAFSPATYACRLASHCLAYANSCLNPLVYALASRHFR
# OX1R antag-1: OX1R (HCRTR1) antagonists, primary screen, fluorescence, CHO/OX1R cells, Fluo-8 calcium, orexin A; inhibition, % at 5 µM; Orexin/Hypocretin receptor type 1 (Homo sapiens), O43613; Fluo-8 calcium fluorescence; 330,000 tested, 0.43% active;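 active means inhibition above its plate's threshold, mean inhibition of all tested compounds on the plate plus 3 SD, cut at about 37% in these data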;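 further: 0% = orexin A challenge wells and 100% = SB-334867-A antagonist wells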
# OX1R antag-2: antagonists of human orexin 1 receptor (OX1R). 330,000 tested, 1.8% active. OX1R-expressing cells, FRET antagonist read-out. inhibition, % at 6.6 µM. Orexin/Hypocretin receptor type 1 (Homo sapiens), O43613. AID 485270, 2010; in the data active means inhibition mostly above about 38%, no sharp cut-off; inactive means mostly below about 40%;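 further: 0% = agonist challenge alone and 100% = reference antagonist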
# OX1R Fluo8 conf: OX1R (HCRTR1) antagonists, confirmation, fluorescence, CHO/OX1R cells, Fluo-8 calcium, orexin A. AID 492963, 2010. orexin A calcium Fluo-8 fluorescence. inhibition, % at 5 µM. 1,100 tested, 38% active. shares compounds with OX1R antag-1; in the data active means inhibition above about 29%;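 further: 0% = agonist challenge alone and 100% = reference antagonist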
# CHO Ca triplic: ATP-evoked calcium inhibition in parental CHO, counter-screen for OX1R antagonist project, cell-based, fluorescence, CHO-K1, triplicate | shares compounds with OX1R antag-1 | ATP-induced calcium, Fluo-8 fluorescence | inhibition, % at 5.6 µM | 1,100 tested, 9.3% active | AID 492965, 2010;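 active means inhibition above a per-plate limit, the mean inhibition of that plate's test compounds plus 3 SD, cut at about 25% in these data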;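 further: 0% = ATP challenge with DMSO and 100% = DMSO without ATP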
# The depositor's hits bear a star; nt = no result shown.
SMILES,TAAR1 ag,CHO parental Ca,TAAR1 antag,GalR3 antagonist,OX1R antag-1,OX1R antag-2,OX1R Fluo8 conf,CHO Ca triplic
O=C(COC(=O)c1cncc(Br)c1)NC1CCCC1,2,-7,-14,-3,-3,32,nt,nt
COc1cccc(-c2nnc(NC(=O)CCS(=O)(=O)c3ccc(F)cc3)o2)c1,0,nt,-1,-8,nt,nt,nt,nt
O=c1cc(CN2CC(O)Cc3ccc4ccccc4c32)nc2sccn12 (configuration not stated),0,-12,13,-5,71*,47,57*,-6
Brc1cccc(C=Nc2cccc3ncccc23)c1,5,6,-4,3,-5,5,nt,nt
CC1(c2ccc([N+](=O)[O-])cc2)NC(=O)N(CC(=O)Nc2ccc(N3CCCCC3)cc2)C1=O (configuration not stated),43*,18,40,-7,21,6,48*,20
CC(NC(=O)c1ccco1)C(=O)OC(C)C(=O)NCc1ccccc1 (configuration not stated),5,4,-9,-3,0,8,nt,nt
C[C@H](NC(=O)c1nc[nH]c1C(=O)N1CCN(c2ccccc2)CC1)C(=O)OCc1ccccc1,6,-12,-13,-1,6,1,nt,nt
CC(C)N(Cc1nc(-c2ccc(Cl)cc2)no1)C(=O)C(c1ccccc1)c1ccccc1,7,4,1,-5,-34,16,nt,nt
COCCNc1c(-c2cc3ccc(C)c(C)c3[nH]c2=O)nc2ccccn12,5,-1,5,-2,-23,21,nt,nt
C[C@@H](C(=O)N1CCN(c2ccccc2)CC1)N1C(=O)C2CC=CCC2C1=O (some centres not stated),11,7,-10,-8,-14,9,nt,nt
COCCN1C(=O)Cc2c1nc(N)c1c(N)nc(N3CCN(c4ccc(F)cc4)CC3)c(C#N)c21,6,-6,33,-3,7,7,nt,nt
CC(=O)Nc1ccc(NC(=O)CSc2nnc(-c3ccc4c(c3)OCO4)o2)cc1,1,6,-4,-6,-3,1,nt,nt
Cn1c(=O)oc2cc(S(=O)(=O)NC3CCCCC3)ccc21,-2,-17,11,-7,-26,20,nt,nt
NC(=O)c1ccc(N2CCN(c3ccccc3F)CC2)c([N+](=O)[O-])c1,4,20,2,0,24,28,7,22
CCCn1c(SCC(=O)NC2CC2)nnc1-c1cccs1,0,-10,-19,-2,-14,14,nt,nt
CCOc1ccc(C(=O)n2cc(C(=O)OC)c3ccccc32)cc1OCC,0,-15,10,-8,-34,6,nt,nt
OC[C@@H]1CN(Cc2cccc(C(F)(F)F)c2)C[C@H](n2cnc3c(NCc4ccc(F)cc4)ncnc32)O1,8,nt,30,-5,nt,nt,nt,nt
COc1cccc(-c2csc(N3CCN(C(=O)Nc4ccc(Cl)cc4)CC3)n2)c1,10,7,58*,-7,32,30,16,7
N#CCc1ccc(NC(=O)Nc2cccc(Cl)c2)cc1,28,13,15,-4,36,40,18,34*
CC(=O)Nc1cc(-c2ccc(Cl)cc2)nn1-c1ccccc1,-4,-3,7,0,-19,10,nt,nt
COc1cccc(NC(=S)N(CCCN2CCN(C)CC2)Cc2ccco2)c1,1,2,-17,7,5,28,nt,nt
COC(=O)c1sc(N2C(=O)C(O)=C(C(=O)c3ccc(C)o3)C2c2ccc([N+](=O)[O-])cc2)nc1C (configuration not stated),0,-2,-17,8,-19,25,nt,nt
COc1cccc(C(=O)/C=C/Nc2ccc(S(=O)(=O)Nc3cccc(C(C)=O)c3)cc2)c1,11,16,56*,-9,32,50,25,14
CCC1(c2ccccc2)NC(=O)N(CC(=O)Nc2ccc(N3CCCC3)cc2C)C1=O (configuration not stated),1,-7,-19,-2,-31,22,nt,nt
COc1ccc(/C=N\NC(=O)c2ccc(F)cc2)cc1COc1ccccc1C(N)=O,1,-19,-8,-5,-34,26,nt,nt
SMILES,TAAR1 ag,CHO parental Ca,TAAR1 antag,GalR3 antagonist,OX1R antag-1,OX1R antag-2,OX1R Fluo8 conf,CHO Ca triplic
Cc1ccc(/C=C2\Sc3ccccc3C2=O)s1,1,-22,0,-1,30,13,34*,-1
CC1(C)CC(NC(=O)COc2ccc([N+](=O)[O-])cc2)CC(C)(C)N1,5,-11,-2,-5,-22,20,nt,nt
O=C(NC(=S)NCC1CCCO1)C(c1ccccc1)c1ccccc1 (configuration not stated),4,-12,-22,5,-29,4,nt,nt
Cc1cc(=O)[nH]c(SCC(=O)Nc2ccc(F)c([N+](=O)[O-])c2)n1,2,-2,-14,-2,-19,39,nt,nt
Cc1cnc(NC(=O)CSc2nnc(-c3ccncc3)n2C2CCCCC2)s1,7,-8,-4,-2,-16,12,nt,nt
COc1cccc(-c2c(C(=O)N/N=C/c3cccs3)nnn2-c2nonc2N)c1,nt,-14,nt,nt,-22,21,nt,nt
CC(C)c1ccc(CNc2cc(N3CCCC3)ccc2[N+](=O)[O-])cc1,1,8,-8,-4,53*,8,-7,39*
COc1cccc2cc(-c3nc(-c4cccs4)cs3)c(=O)oc12,6,-5,15,-4,39,32,69*,-7
CCOc1ccc(S(=O)(=O)n2cnc3cc(C)c(C)cc32)cc1,3,1,-15,-1,60*,22,-1,59*
Cc1cc2nc(-c3cccnc3SCC(=O)NCc3ccco3)[nH]c2cc1C,3,-14,-1,1,26,14,-3,-3
O=C(O/N=C/c1ccc2c(c1)OCO2)c1ccc([N+](=O)[O-])cc1,0,-4,-20,5,-4,28,nt,nt
O=C(CSc1nc2ccccc2[nH]1)Nc1ccccc1N1CCOCC1,7,-1,-16,1,38,75,35*,-9
